Data reported in paper PMC5696082 (Analytical biochemistry, 2017).

Tests used:
[1] = Background hydrolysis of substrates in phosphate buffer; assay type: physicochemical; conditions: phosphate buffer 100 mM, pH 8, 0.1 mg/mL BSA
[2] = Fluorophore characterization; assay type: physicochemical; conditions: for Maximum λemm / Maximum λexc / Relative Fluorescence Intensity: 37°C, phosphate buffer 100 mM pH 8, 0.1 mg/mL BSA, 1% DMSO
Procedure, shortened: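 Fluorophores dissolved in 100 mM phosphate buffer, pH 8, 0.1 mg/mL BSA, 1% DMSO, at 37°C. Excitation and emission maxima found by scanning fluorescence intensity at 2 nm steps on a plate spectrophotometer. Relative intensity expressed as RFU per nmol.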

FAAH = target: T1, FAAH (Homo sapiens, UniProt O00519); test: Potency of esterase inhibitors, FAAH; assay type: biochemical
T1 sequence (O00519 1-579): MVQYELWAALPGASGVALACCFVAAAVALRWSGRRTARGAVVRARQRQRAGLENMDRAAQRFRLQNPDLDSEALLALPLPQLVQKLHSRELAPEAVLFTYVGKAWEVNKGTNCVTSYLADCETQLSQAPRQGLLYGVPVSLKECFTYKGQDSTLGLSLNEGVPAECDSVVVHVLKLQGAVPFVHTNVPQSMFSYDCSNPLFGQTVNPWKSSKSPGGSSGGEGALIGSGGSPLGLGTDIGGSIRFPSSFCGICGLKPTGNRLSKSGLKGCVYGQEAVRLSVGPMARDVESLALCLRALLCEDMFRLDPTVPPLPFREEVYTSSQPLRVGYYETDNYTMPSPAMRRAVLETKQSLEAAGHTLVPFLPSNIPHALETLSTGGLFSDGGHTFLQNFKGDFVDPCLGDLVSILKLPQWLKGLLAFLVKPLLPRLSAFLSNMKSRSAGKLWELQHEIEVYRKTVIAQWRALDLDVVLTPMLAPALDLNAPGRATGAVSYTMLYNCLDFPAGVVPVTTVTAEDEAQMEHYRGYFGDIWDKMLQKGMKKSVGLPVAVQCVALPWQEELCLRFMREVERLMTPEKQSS

hCE3 = target: T2, hCE3 (Homo sapiens, UniProt Q6UWW8); test: Potency of esterase inhibitors, hCE3; assay type: biochemical
T2 sequence (Q6UWW8 27-571): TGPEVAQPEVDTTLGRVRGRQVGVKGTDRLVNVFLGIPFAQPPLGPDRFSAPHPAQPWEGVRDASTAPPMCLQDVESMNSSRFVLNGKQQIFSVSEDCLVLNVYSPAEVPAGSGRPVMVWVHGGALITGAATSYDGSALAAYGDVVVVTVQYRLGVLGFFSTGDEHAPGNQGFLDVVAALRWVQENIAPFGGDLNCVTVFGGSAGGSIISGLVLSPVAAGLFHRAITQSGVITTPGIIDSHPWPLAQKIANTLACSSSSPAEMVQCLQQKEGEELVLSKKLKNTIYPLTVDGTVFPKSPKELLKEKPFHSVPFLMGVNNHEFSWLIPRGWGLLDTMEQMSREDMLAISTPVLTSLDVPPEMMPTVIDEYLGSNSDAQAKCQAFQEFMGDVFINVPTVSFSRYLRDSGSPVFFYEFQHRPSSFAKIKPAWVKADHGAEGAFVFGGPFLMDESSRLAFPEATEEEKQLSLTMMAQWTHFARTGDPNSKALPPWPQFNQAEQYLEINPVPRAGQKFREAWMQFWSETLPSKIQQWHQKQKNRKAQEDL

PON1 = PON1 (Homo sapiens, UniProt P27169); test: Potency of esterase inhibitors, PON1; assay type: biochemical
Procedure, shortened: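 PON1 used as crude lysate of baculovirus-infected insect cells in PBS. Added to 2-fold serial inhibitor dilutions (top concentration at most 100 µM) and preincubated 5 min. Cyanohydrin ester substrate then added to 50 µM final, DMSO ≤2%, in 100 mM phosphate pH 8, 0.1 mg/mL BSA, 37°C. Fluorescence (ex 330/em 465 nm) read kinetically for 10 min. IC50 from linear regression of log[inhibitor] against % remaining activity; triplicates, single experiment.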

AADAC = target: T3, AADAC (Homo sapiens, UniProt P22760); test: Potency of esterase inhibitors, AADAC; assay type: biochemical
T3 sequence (P22760 1-399): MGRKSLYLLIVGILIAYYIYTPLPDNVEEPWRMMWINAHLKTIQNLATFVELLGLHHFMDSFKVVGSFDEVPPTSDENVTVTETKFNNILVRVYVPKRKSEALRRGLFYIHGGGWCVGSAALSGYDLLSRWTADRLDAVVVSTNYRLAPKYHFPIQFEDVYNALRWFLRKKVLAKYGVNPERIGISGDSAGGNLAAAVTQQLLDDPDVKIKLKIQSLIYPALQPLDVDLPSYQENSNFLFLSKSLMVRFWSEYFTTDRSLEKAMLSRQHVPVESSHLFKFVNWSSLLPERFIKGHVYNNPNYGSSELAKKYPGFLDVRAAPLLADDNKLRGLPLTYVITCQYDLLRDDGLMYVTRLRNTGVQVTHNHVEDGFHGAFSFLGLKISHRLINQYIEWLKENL

Kinetic properties [3] = substrate: COc1ccc2cc(C(C#N)OC(C)=O)ccc2c1; test: Kinetic properties; assay type: biochemical, human; conditions: 37°C, pH 8
Kinetic properties [4] = substrate: CCCCC(C)CCC(=O)Nc1ccc(OC)nc1C; test: Kinetic properties; assay type: biochemical, human; conditions: 37°C, pH 8
[5] = other: hCE1, 6 substrate concentrations 3.13-100 µM
[6] = other: hCE2, 6 substrate concentrations 3.13-100 µM

Sequence of PON1 (P27169 whole entry, species assumed): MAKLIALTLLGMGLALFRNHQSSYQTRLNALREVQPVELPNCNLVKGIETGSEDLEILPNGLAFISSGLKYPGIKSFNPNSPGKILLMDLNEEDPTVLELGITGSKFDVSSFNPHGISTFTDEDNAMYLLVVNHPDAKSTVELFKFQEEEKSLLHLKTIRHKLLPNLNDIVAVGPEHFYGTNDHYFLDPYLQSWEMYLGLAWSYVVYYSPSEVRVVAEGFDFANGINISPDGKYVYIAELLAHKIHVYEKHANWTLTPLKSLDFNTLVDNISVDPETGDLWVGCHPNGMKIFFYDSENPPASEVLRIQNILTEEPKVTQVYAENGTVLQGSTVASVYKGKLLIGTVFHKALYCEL

## CC(=O)Oc1ccc([N+](=O)[O-])cc1 [4-NPA, 4-nitrophenyl acetate]
[1]
  Rate of background hydrolysis: 610 pmol/min

## COc1ccc(N)c(C)n1 [I, 2-methoxy-5-amino-6-methylpyridine]
[2]
  Maximum λemm: 394 nm
  Maximum λexc: 304 nm
  Relative Fluorescence Intensity: 4,400 RFU/nmol

## COc1ccc(N)cn1 [II, 2-methoxy-5-aminopyridine]
[2]
  Maximum λemm: 398 nm
  Maximum λexc: 304 nm
  Relative Fluorescence Intensity: 3,100 RFU/nmol

## CN(C)C(=O)C(CCN1CCC(O)(c2ccc(Cl)cc2)CC1)(c1ccccc1)c1ccccc1 [Loperamide]
FAAH
  IC50: > 100 µM
hCE3
  IC50: > 100 µM
PON1
  IC50: > 100 µM
AADAC
  IC50: 23 µM

## COc1nc(C)ccc1N [V, 2-methyl-5-amino-6-methoxypyridine]
[2]
  Fluorescence, fold less than I: 4 fold
  Maximum λemm: 364 nm
  Maximum λexc: 292 nm
  Relative Fluorescence Intensity: 1,100 RFU/nmol

## COc1ccc2cc(C=O)ccc2c1 [VI, 6-methoxynaphthaldehyde]
[2]
  Maximum λemm: 462 nm
  Maximum λexc: 320 nm
  Relative Fluorescence Intensity: 2,600 RFU/nmol

B1: hCE1 (Homo sapiens) (protein)
chain: GHPSSPPVVDTVHGKVLGKFVSLEGFAQPVAIFLGIPFAKPPLGPLRFTPPQPAEPWSFVKNATSYPPMCTQDPKAGQLLSELFTNRKENIPLKLSEDCLYLNIYTPADLTKKNRLPVMVWIHGGGLMVGAASTYDGLALAAHENVVVVTIQYRLGIWGFFSTGDEHSRGNWGHLDQVAALRWVQDNIASFGGNPGSVTIFGESAGGESVSVLVLSPLAKNLFHRAISESGVALTSVLVKKGDVKPLAEQIAITAGCKTTTSAVMVHCLRQKTEEELLETTLKMKFLSLDLQGDPRESQPLLGTVIDGMLLLKTPEELQAERNFHTVPYMVGINKQEFGWLIPMQLMSYPLSEGQLDQKTAMSLLWKSYPLVCIAKELIPEATEKYLGGTDDTVKKKDLFLDLIADVMFGVPSVIVARNHRDAGAPTYMYEFQYRPSFSSDMKPKTVIGDHGDELFSVFGAPFLKEGASEEEIRLSKMVMKFWANFARNGNPNGEGLPHWPEYNQKEGYLQIGANTQAAQKLKDKEVAFWTNLFAKKAVEKPPQTEHIEL
Kinetic properties [3]; [5]
  Vmax: 1.4 µmol/min/mg
  Vmax/Km: 280000 µL/min/mg
Kinetic properties [4]; [5]
  Vmax: 0.48 µmol/min/mg
  Vmax/Km: 17000 µL/min/mg

B2: hCE2 (Homo sapiens) (protein)
chain: QDSASPIRTTHTGQVLGSLVHVKGANAGVQTFLGIPFAKPPLGPLRFAPPEPPESWSGVRDGTTHPAMCLQDLTAVESEFLSQFNMTFPSDSMSEDCLYLSIYTPAHSHEGSNLPVMVWIHGGALVFGMASLYDGSMLAALENVVVVIIQYRLGVLGFFSTGDKHATGNWGYLDQVAALRWVQQNIAHFGGNPDRVTIFGESAGGTSVSSLVVSPISQGLFHGAIMESGVALLPGLIASSADVISTVVANLSACDQVDSEALVGCLRGKSKEEILAINKPFKMIPGVVDGVFLPRHPQELLASADFQPVPSIVGVNNNEFGWLIPKVMRIYDTQKEMDREASQAALQKMLTLLMLPPTFGDLLREEYIGDNGDPQTLQAQFQEMMADSMFVIPALQVAHFQCSRAPVYFYEFQHQPSWLKNIRPPHMKADHGDELPFVFRSFFGGNYIKFTEEEEQLSRKMMKYWANFARNGNPNGEGLPHWPLFDQEEQYLQLNLQPAVGRALKAHRLQFWKKALPQKIQELEEPEERHTEL
Kinetic properties [3]; [6]
  Vmax: 9.6 µmol/min/mg
  Vmax/Km: 1.2e+06 µL/min/mg
Kinetic properties [4]; [6]
  Vmax: 0.004 µmol/min/mg
  Vmax/Km: 450 µL/min/mg
